The source of these data is article PMC4339026 (Biopolymers, 2014).

“Also recorded” adds a separate entry of the source. Like-named read-outs stand apart in the source and are kept apart here.

One may read the IC50 as the concentration that gives 50% inhibition. As a reminder, the Ki is the dissociation constant of the complex between target and ligand, obtained from inhibition or displacement.

The target in test [1] is T1, meprin β (Homo sapiens, UniProt Q16820).
T1 sequence (Q16820 62-614 limits assumed): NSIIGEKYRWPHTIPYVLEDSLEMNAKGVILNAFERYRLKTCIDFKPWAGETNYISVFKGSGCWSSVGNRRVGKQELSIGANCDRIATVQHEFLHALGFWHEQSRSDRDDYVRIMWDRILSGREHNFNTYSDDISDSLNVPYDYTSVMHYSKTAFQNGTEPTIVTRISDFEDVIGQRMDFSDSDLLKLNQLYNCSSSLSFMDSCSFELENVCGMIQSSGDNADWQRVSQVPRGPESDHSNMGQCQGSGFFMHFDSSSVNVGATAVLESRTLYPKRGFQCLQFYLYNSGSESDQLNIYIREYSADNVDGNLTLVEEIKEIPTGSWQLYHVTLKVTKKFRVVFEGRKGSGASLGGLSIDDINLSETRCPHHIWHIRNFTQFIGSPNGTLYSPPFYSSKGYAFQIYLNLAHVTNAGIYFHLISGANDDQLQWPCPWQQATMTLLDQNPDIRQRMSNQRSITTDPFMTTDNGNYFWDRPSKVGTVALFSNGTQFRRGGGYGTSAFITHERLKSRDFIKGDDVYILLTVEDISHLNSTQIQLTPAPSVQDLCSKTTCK
The test is described as follows: Meprin β LOPAC pilot screen. In kind it is biochemical. As to conditions: 18 μM; for meprin β LOPAC pilot screen outcome: hit cutoff 25% inhibition.

Test [2] concerns the target T2, meprin α (Homo sapiens, UniProt Q16819).
T2 sequence (Q16819 66-653 limits assumed): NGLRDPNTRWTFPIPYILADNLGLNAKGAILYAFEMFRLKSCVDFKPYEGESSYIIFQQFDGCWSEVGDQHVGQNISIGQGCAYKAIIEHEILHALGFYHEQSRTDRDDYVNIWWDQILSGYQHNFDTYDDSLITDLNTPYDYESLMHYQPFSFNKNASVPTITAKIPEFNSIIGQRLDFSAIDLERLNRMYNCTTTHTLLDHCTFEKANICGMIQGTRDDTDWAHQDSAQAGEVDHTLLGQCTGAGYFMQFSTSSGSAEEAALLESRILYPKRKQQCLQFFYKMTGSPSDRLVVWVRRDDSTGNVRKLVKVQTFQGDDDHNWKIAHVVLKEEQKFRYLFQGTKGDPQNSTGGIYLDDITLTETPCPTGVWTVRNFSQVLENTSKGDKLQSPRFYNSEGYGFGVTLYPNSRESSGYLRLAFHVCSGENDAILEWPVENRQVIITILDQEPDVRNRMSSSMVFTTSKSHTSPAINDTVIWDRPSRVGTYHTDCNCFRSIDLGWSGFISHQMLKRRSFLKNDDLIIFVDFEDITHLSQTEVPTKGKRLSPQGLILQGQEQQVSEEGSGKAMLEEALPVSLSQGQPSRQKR
The test is described as follows: Meprin α LOPAC pilot screen. In kind it is biochemical. As to conditions: 18 μM, hit cutoff 25% inhibition. A digest of the protocol: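 Single-point FRET screen of 1,280 library compounds at 18 μM nominal final concentration, on four plates. Trypsin-activated recombinant human meprin α (2x solution 2.6 nM, Hepes/Brij-35 pH 7.5) was pre-incubated 30 min at RT with test compound added by pin tool. 2x (MCA)-YVADAPK-(K-ε-DNP) at 20 μM was then added for 1 h at RT. Read at ex 324/em 393 nm.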

For test [3], the target named is T1, meprin β. The test is described as follows: Meprin β HTS FRET assay, dose response. In kind it is biochemical. A digest of the protocol: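 Trypsin-activated meprin β (trypsin removed on immobilized ovomucoid) in 50 mM Hepes, 0.01% Brij-35, pH 7.5, added as 2x (0.15 nM) solution. Pin-transferred inhibitor was preincubated 30 min at RT. 2x (20 μM) (MCA)-EDEDED-(K-ε-DNP) was then added, run 1 h at RT, and read at ex 324/em 393 nm. A 3-fold dilution series was run in quadruplicate, and % inhibition was fitted with a 4-parameter equation. DMSO final was 0.1% or 1.0%.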

The target in test [4] is T2, meprin α. The experiment in a line: Meprin α HTS FRET assay, dose response. The format is biochemical. A digest of the protocol:
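Recombinant human Strep-tagged meprin α was expressed in baculovirus-infected BTI-TN-5B1-4 cells, trypsin-activated, then freed of trypsin. It was used as a 2x solution at 2.6 nM in 50 mM Hepes, 0.01% Brij-35, pH 7.5. Test compound was pre-incubated 30 min at RT, then 2x (MCA)-YVADAPK-(K-ε-DNP) at 20 μM was added for 1 h at RT. Read at ex 324/em 393 nm. 3-fold dilutions in quadruplicate; 4-parameter fit; 0.1% or 1.0% DMSO.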

The target in test [5] is meprin β. Particulars: read-out: Ki meprin β; cited from earlier work.
For test [6], the system named is meprin α. Particulars: cited from earlier work.
Another test deals with T3, ADAM10 (Homo sapiens, UniProt O14672).
T3 sequence (O14672 214-748): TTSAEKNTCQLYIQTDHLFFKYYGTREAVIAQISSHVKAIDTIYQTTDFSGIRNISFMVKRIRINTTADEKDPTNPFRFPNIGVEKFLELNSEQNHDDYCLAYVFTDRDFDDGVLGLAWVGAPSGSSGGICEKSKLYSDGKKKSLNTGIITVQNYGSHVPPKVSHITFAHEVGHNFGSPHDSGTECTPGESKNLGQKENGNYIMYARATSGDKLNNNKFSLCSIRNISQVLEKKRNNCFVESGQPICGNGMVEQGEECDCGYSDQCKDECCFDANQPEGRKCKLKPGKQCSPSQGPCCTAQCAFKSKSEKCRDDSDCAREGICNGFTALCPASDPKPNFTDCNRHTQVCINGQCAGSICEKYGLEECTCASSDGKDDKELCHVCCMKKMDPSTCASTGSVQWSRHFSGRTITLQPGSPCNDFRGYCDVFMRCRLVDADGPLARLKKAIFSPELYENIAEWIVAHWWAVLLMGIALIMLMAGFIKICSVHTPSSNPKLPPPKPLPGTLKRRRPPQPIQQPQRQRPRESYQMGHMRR
The experiment in a line: Selectivity testing against zinc metalloproteases: ADAM10. In kind it is biochemical. As to conditions: read-out: IC50 ADAM10; n = 3 Mean ± SD.

A further test deals with MMP-13 (Homo sapiens, UniProt P45452). The experiment in a line: Selectivity testing against zinc metalloproteases: MMP-13. The format is biochemical. Particulars: read-out: IC50 MMP-13; n = 3 Mean ± SD.
The target in another test is MMP-9 (Homo sapiens, UniProt P14780). The test is described as follows: Selectivity testing against zinc metalloproteases: MMP-9. In kind it is biochemical. As to conditions: read-out: IC50 MMP-9; n = 3 Mean ± SD.
The target in another test is MMP-14 (Homo sapiens, UniProt P50281). The experiment in a line: Selectivity testing against zinc metalloproteases: MMP-14. In kind it is biochemical. As to conditions: read-out: IC50 MMP-14; n = 3 Mean ± SD.
Test [7] concerns the target T1, meprin β. The test is described as follows: Meprin β inhibition kinetics / enzyme kinetics. In kind it is biochemical. A digest of the protocol:
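Trypsin-activated meprin β at 1 nM was run with (MCA)-EDEDED-(K-ε-DNP) 0.5–25 μM plus varying inhibitor concentrations in 50 mM Hepes, 0.01% Brij-35, pH 7.5, at 25 °C. Fluorescence was read at ex 324/em 393 nm. Rates came from the linear portion of the progress curves. Ki and Ki′ came from nonlinear regression with a mixed-inhibition model. Mechanism came from the alpha parameter and was checked with Lineweaver-Burk plots.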

A further test has as its target MMP-8 (Homo sapiens, UniProt P22894). The test is described as follows: Selectivity testing against zinc metalloproteases: MMP-8. The format is biochemical. As to conditions: read-out: IC50 MMP-8; n = 3 Mean ± SD.
The target in a further test is T4, MMP-2 (Homo sapiens, UniProt P08253).
T4 sequence (P08253 110-660): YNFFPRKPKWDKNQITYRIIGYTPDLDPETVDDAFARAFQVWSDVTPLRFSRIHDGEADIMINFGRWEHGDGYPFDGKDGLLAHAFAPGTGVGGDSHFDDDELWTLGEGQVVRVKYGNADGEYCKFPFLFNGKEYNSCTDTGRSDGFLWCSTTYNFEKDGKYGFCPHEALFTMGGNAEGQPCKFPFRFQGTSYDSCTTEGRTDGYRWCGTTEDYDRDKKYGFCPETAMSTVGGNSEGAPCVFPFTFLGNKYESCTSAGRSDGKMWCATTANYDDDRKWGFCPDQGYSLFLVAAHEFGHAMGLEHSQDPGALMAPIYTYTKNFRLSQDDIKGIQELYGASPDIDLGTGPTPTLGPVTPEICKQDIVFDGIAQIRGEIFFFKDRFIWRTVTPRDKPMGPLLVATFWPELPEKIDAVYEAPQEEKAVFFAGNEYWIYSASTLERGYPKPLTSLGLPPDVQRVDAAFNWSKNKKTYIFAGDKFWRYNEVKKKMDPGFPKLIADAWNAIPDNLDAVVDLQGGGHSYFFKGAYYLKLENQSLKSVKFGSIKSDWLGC
The test is described as follows: Selectivity testing against zinc metalloproteases: MMP-2. In kind it is biochemical. As to conditions: read-out: IC50 MMP-2; n = 3 Mean ± SD.

The target of the next test is ADAM17 (Homo sapiens, UniProt P78536). The test is described as follows: Selectivity testing against zinc metalloproteases: ADAM17. In kind it is biochemical. As to conditions: read-out: IC50 ADAM17; n = 3 Mean ± SD.
Chain of ADAM17 (P78536 215-824, species assumed): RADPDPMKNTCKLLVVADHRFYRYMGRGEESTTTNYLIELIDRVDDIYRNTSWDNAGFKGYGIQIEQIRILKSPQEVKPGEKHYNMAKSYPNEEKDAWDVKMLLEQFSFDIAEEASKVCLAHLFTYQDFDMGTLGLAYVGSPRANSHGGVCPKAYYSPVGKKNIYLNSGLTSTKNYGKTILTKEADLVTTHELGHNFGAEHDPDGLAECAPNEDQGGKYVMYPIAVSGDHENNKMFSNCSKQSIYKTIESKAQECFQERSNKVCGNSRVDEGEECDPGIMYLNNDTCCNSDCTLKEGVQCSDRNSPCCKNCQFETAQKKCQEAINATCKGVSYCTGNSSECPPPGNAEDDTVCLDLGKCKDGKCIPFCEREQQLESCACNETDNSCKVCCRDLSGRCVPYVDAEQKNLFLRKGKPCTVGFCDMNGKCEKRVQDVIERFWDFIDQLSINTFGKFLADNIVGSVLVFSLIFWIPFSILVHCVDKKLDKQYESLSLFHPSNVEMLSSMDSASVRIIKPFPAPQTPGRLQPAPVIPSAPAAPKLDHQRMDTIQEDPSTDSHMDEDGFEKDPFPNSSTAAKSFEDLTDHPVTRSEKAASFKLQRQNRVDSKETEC

Chain of MMP-8 (P22894 101-467, species assumed): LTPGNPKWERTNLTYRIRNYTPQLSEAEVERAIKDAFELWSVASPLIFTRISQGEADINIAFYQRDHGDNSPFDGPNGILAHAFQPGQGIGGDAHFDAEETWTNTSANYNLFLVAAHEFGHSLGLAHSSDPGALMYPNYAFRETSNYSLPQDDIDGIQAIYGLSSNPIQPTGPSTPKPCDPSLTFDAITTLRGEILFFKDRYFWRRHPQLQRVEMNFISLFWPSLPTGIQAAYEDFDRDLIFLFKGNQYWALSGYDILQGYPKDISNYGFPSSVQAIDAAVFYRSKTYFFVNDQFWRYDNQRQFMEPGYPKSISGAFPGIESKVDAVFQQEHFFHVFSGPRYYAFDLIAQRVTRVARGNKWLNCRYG
Chain of MMP-9 (P14780 94-707, species assumed): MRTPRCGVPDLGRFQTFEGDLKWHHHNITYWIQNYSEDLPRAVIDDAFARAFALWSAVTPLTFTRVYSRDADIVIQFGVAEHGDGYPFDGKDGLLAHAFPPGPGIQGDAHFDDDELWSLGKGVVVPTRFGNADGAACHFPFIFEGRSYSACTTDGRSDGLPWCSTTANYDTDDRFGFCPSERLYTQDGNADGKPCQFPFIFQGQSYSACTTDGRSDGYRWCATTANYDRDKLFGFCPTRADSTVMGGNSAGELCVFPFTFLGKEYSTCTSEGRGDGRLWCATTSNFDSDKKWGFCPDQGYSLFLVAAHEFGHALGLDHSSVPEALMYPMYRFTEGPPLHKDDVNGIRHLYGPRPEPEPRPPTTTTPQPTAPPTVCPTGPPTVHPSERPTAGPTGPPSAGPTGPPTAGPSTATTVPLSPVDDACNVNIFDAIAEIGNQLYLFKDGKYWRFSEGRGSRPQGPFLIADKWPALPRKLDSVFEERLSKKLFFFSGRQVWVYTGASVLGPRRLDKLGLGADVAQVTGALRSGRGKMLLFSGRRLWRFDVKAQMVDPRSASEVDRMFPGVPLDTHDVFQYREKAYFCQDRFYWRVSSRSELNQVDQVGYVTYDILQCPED

In the case of `c1ccc(-c2ccccn2)nc1` [2,2′-bipyridyl], at meprin β [1], the “meprin β LOPAC pilot screen outcome” value is “inactive”. Besides, on meprin α [2], the “meprin α LOPAC pilot screen outcome” value was “inactive”.
Regarding `O=C(O)[C@@H]1C[C@H](C(=O)O)N1` [cis-Azetidine-2,4-dicarboxylic acid], the “meprin α LOPAC pilot screen outcome” value on meprin α [2] is reported as “selective hits”.
Regarding `CCCCC[C@H](CC(=O)NO)C(=O)N[C@H](C(=O)N1CCC[C@H]1CO)C(C)C` [actinonin], the IC50 is 5.2 ± 0.1 µM at meprin β [3] (IC50 meprin β, 0.1% DMSO); 4.5 ± 0.1 µM against meprin β [3] (IC50 meprin β, 1.0% DMSO); 1.5 ± 0.07 nM against meprin α [4] (IC50 meprin α, 0.1% DMSO); 2.5 ± 0.1 nM against meprin α [4] (IC50 meprin α, 1.0% DMSO). Also, the entries for the “meprin α LOPAC pilot screen outcome” value at meprin α [2] and on meprin α [2] (listed as Actinonin) were “meprin α selective” and “selective hits”, respectively. Also, the Ki was 2 µM at meprin β [5] and 20 nM at meprin α [6] (read-out: Ki meprin α). Also, in the test on meprin α [6] (ratio of Ki values), the “fold more potent inhibition of meprin α than meprin β” value is on record as 100 fold.
`N.N.O=C([O-])C1(C(=O)[O-])CCC1.[Pt+2]` [Carboplatin, carboplatin]: on meprin β [1], the “% inhibition meprin β in pilot screen” value was “negative inhibition values” and the “meprin β LOPAC pilot screen outcome” value is reported as “selective hits”.
For `Cc1nc(N=Nc2cc(S(=O)(=O)[O-])c3cc([N+](=O)[O-])cc(S(=O)(=O)[O-])c3c2)c(COP(=O)([O-])[O-])c(C=O)c1O.[Na+].[Na+].[Na+].[Na+]` [PPNDS, Pyridoxal-5′-phosphate-6-(2′-naphthylazo-6′-nitro-4′,8′-disulfonate) tetrasodium], the IC50 on ADAM10 came out at 19 ± 1.1 µM; on MMP-13, 69 ± 4.3 µM; on MMP-9, 40 ± 2.5 µM; at meprin β [3] (read-out: IC50 Meprin β, selectivity testing, n = 3 Mean ± SD), 0.08 ± 0.005 µM; at MMP-14, 73 ± 7 µM; on meprin α [4] (read-out: IC50 Meprin α, selectivity testing, n = 3 Mean ± SD), 67000 ± 4500 nM. In addition, the figures for the IC50 on MMP-8, on MMP-2 and at ADAM17 were 1000 ± 100 nM, 31 ± 2 µM and 91 ± 7.1 µM, respectively. On meprin β [1], the “meprin β LOPAC pilot screen outcome” value is on record as “selective hits”. For the same molecule, the “potency differential meprin β versus meprin α” value on meprin β [3] (ratio of IC50 values) is given as approximately 1000 fold. Besides, on meprin β [3] (ratio of IC50 values), the “selectivity ratio meprin β versus MMP-8” value was “approximately 12 fold”. The “Ki lower than IC50, fold” value on meprin β [7] (meprin β Ki versus HTS IC50) was 10 fold. Moreover, at meprin β [7] (mixed-model inhibition, non-linear regression), the “α = Ki/Ki′” value stood at 36 ± 27. The “mechanism of inhibition of meprin β” value on meprin β [7] (non-linear regression and Lineweaver-Burke plots) was “pure competitive inhibition modality; also recorded: pure competitive inhibition mechanism”. Further, the Ki at meprin β [7] (read-out: Ki meprin β, substrate (MCA)-EDEDED-(K-ε-DNP), mixed inhibition model) is 8 ± 2.4 nM.
Take `O=P(O)(O)C(Cl)(Cl)P(=O)(O)O` [clodronic acid]: the “meprin β LOPAC pilot screen outcome” value on meprin β [1] was “inactive”. Moreover, on meprin α [2], the “meprin α LOPAC pilot screen outcome” value was “inactive”.
Take `CC(C)C[C@H](NC(=O)[C@H](O)[C@H](N)Cc1ccccc1)C(=O)O.Cl` [epibestatin HCl]: on meprin β [1], the “meprin β LOPAC pilot screen outcome” value is “inactive”. Further, the “meprin α LOPAC pilot screen outcome” value on meprin α [2] was “inactive”.
Take `O.c1cnc2c(c1)ccc1cccnc12` [1,10-phenanthroline monohydrate]: the “meprin β LOPAC pilot screen outcome” value on meprin β [1] was “inactive”. For the same molecule, the “meprin α LOPAC pilot screen outcome” value on meprin α [2] is “inactive”.
`CNC(=O)[C@H](Cc1c[nH]c2ccccc12)NC(=O)[C@@H](CC(=O)NO)CC(C)C` [galardin]: the Ki on meprin β [5] is 8.9 ± 0.71 µM.
As to `CNC(=O)[C@H](Cc1ccccc1)NC(=O)[C@H](CC(C)C)[C@H](CSc1cccs1)C(=O)NO` [batimastat], the Ki on meprin β [5] is 18 ± 2.2 µM.
In the case of `CCN(CC)CCNC(=O)c1ccc(NC(C)=O)cc1.Cl` [N-Acetylprocainamide hydrochloride], the “meprin α LOPAC pilot screen outcome” value at meprin α [2] is reported as “selective hits”.
Same read-out and setting: the entry for `CC(=O)c1ccc(S(=O)(=O)NC(=O)NC2CCCCC2)cc1` [Acetohexamide] is “selective hits”.
